From ChEMBL document CHEMBL1909641, “Rational design of 2-pyrrolinones as inhibitors of HIV-1 integrase” (Bioorg Med Chem Lett, 2011)

Legend:
[1] = target: T1, Human immunodeficiency virus type 1 integrase (Human immunodeficiency virus 1, UniProt Q7ZJM1); assay: Inhibition of HIV1 integrase-mediated 3' processing of viral DNA after 30 mins by PAGE
[2] = target: T1, Human immunodeficiency virus type 1 integrase; assay: Inhibition of HIV1 integrase-mediated single strand tansfer of viral DNA after 30 mins by PAGE
[3] = system: Human immunodeficiency virus 1; assay: Antiviral activity against HIV1 pNL4.3 infected in human TZM-bl cells by luciferase reporter gene assay; type: functional, organism-based
[4] = Cytotoxicity against human TZM-bl cells infected with HIV1 pNL4.3; type: cell-based
How it was run: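 CC50 is the cytostatic concentration required to kill 50% of TZM-bl cells.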

[5] = Selectivity index, ratio of CC50 against human TZM-bl cells to EC50 for inhibition of HIV1 integrase activity in TZM-bl cells infected with HIV1 pNL4.3; type: toxicity, cell-based; conditions: read-out: Ratio CC50/EC50
How it was run: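 SI is calculated as the CC50 in TZM-bl cells divided by the antiviral EC50.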

T1 sequence (Q7ZJM1 whole entry): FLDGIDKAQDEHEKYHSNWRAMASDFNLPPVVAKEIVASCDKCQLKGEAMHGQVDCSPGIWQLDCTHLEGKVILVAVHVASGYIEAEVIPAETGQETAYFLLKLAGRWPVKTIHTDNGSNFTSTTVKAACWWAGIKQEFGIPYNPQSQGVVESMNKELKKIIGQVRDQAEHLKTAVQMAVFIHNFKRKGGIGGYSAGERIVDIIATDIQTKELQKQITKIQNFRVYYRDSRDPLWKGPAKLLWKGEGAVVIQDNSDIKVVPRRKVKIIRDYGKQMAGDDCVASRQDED

Row | SMILES | IC50 [1] | IC50 [2] | EC50 ([3]; tzm-bl) | CC50 [4] | EC50 ([3]; Human immunodeficiency virus 1, pNL4.3, TZM-bl, read-out: EC50) | selectivity ratio [5]
1 | O=C(C1=C(O)C(=O)N(c2ccccc2)C1c1ccc([N+](=O)[O-])cc1)c1ccccc1 (stereo not given) | 89 µM | 44 µM | Not Active | 790 µM | – | –
2 | COc1ccc(CCN2C(=O)C(O)=C(C(=O)c3ccccc3)C2c2ccc(O)cc2)cc1 (stereo not given) | > 100 µM | 100 µM | Not Active | 459 µM | – | –
3 | COc1ccc(CCN2C(=O)C(O)=C(C(=O)c3ccccn3)C2c2cccc(Cl)c2)cc1 (stereo not given) | 77 µM | 40 µM | – | 26.6 µM | 317 nM | 83.7
4 | CN1C(=O)C(O)=C(C(=O)c2ccccc2)C1c1ccc([N+](=O)[O-])cc1 (stereo not given) | > 100 µM | > 100 µM | – | – | – | –
5 | CC(C)CN1C(=O)C(O)=C(C(=O)c2ccccc2)C1c1ccccc1 (stereo not given) | > 100 µM | > 100 µM | – | – | – | –
6 | CN1C(=O)C(O)=C(C(=O)c2ccccn2)C1c1cccc(Cl)c1 (stereo not given) | > 100 µM | > 100 µM | – | – | – | –
7 | COc1ccc(CCN2C(=O)C(O)=C(C(=O)c3ccccc3)C2c2ccccc2)cc1 (stereo not given) | 80 µM | 45 µM | Not Active | 830 µM | – | –
8 | CN1C(=O)C(O)=C(C(=O)c2ccccc2)C1c1cccc(Cl)c1 (stereo not given) | > 100 µM | > 100 µM | – | – | – | –
